The source made the active and inactive calls. The calls are words filed in the database; no cut-off is given here.
Tests used:
Arginase-1 [1] = molecular target: T1, Arginase-1 (Homo sapiens, UniProt P05089); assay: Inhibition of human recombinant full length arginase 1 expressed in Escherichia coli BL21(DE3) by fixed point assay
T1 sequence (P05089 whole entry): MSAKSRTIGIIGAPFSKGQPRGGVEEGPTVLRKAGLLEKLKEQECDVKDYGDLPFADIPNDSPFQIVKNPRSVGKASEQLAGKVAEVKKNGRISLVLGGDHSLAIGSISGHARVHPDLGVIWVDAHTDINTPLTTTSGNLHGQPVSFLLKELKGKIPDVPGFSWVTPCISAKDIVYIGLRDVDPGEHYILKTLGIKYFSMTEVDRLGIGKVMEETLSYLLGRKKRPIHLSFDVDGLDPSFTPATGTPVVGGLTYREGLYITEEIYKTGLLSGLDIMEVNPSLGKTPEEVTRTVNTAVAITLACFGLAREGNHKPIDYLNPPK

Arginase-1 [2] = molecular target: T1, Arginase-1; assay: Inhibition of human recombinant full length arginase 1 expressed in Escherichia coli BL21(DE3) by surface plasmon resonance assay
Mus musculus [3] = assay: Antiinflammatory activity in ovalbumin-sensitized and challenged BALB/c mouse model assessed as attenuation of methacholine-induced maximum total lung resistance at 85 ug/g administered via nebulization 24 hrs after ovalbumin challenge measured after 15 mins; format: functional, organism-based
How it was run: (§1)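 Mice OVA-sensitized, then nebulized 6% OVA in PBS (or PBS alone) 25 min/day on days 14–20. Day 21, 24 h after last challenge: ketamine 50 mg/kg plus xylazine 10 mg/kg, intubated, ventilator-based resistance measured. Baseline resistance re-measured 15 min after drug. Then nebulized methacholine (0–100 mg/mL in PBS) dose-response via ventilator circuit. Maximum R and RN read; means ± SE, n = 12/group.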

Mus musculus [4] = assay: Antiinflammatory activity in ovalbumin-sensitized and challenged BALB/c mouse model assessed as attenuation of methacholine-induced increase in central airways responsiveness at 85 ug/g administered via nebulization 24 hrs after ovalbumin challenge measured after 15 mins; format: functional, organism-based; how it was run: as §1
Nitric oxide synthase 1 = Nitric oxide synthase 1 (Rattus norvegicus, UniProt P29476); assay: Inhibition rat recombinant nNOS
[5] = molecular target: T2, Nitric oxide synthase, inducible (Mus musculus, UniProt P29477); assay: Inhibition of mouse recombinant iNOS
T2 sequence (P29477 whole entry): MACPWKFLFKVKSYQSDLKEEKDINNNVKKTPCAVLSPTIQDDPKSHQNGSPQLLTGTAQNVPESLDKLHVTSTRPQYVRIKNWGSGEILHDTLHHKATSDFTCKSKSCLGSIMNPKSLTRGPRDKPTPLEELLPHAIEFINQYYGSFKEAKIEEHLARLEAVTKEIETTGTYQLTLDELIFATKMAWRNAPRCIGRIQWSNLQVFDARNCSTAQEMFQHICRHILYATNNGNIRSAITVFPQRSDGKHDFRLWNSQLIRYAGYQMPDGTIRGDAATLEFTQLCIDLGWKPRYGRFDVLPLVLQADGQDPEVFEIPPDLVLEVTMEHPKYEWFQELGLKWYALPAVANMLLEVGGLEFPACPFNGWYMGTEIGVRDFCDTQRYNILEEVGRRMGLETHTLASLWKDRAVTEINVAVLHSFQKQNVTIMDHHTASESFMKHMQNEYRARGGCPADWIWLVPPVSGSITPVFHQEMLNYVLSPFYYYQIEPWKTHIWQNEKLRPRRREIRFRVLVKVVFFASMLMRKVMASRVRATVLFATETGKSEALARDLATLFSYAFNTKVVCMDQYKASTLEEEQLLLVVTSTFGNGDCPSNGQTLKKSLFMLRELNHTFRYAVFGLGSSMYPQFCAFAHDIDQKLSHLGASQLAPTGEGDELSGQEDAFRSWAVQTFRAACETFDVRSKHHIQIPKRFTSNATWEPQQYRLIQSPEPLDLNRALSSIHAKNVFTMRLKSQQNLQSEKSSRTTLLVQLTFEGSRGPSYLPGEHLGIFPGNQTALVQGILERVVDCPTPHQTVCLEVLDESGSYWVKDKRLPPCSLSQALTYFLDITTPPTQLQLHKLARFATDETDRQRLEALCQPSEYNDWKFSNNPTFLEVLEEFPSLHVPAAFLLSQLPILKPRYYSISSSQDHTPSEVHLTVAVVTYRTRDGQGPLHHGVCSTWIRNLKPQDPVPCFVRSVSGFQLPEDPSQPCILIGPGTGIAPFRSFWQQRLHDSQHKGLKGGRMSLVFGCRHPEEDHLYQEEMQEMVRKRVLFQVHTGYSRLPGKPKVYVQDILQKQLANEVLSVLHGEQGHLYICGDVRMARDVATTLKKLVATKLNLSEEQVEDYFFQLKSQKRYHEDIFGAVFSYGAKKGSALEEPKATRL

Sequence of Nitric oxide synthase 1 (P29476 whole entry): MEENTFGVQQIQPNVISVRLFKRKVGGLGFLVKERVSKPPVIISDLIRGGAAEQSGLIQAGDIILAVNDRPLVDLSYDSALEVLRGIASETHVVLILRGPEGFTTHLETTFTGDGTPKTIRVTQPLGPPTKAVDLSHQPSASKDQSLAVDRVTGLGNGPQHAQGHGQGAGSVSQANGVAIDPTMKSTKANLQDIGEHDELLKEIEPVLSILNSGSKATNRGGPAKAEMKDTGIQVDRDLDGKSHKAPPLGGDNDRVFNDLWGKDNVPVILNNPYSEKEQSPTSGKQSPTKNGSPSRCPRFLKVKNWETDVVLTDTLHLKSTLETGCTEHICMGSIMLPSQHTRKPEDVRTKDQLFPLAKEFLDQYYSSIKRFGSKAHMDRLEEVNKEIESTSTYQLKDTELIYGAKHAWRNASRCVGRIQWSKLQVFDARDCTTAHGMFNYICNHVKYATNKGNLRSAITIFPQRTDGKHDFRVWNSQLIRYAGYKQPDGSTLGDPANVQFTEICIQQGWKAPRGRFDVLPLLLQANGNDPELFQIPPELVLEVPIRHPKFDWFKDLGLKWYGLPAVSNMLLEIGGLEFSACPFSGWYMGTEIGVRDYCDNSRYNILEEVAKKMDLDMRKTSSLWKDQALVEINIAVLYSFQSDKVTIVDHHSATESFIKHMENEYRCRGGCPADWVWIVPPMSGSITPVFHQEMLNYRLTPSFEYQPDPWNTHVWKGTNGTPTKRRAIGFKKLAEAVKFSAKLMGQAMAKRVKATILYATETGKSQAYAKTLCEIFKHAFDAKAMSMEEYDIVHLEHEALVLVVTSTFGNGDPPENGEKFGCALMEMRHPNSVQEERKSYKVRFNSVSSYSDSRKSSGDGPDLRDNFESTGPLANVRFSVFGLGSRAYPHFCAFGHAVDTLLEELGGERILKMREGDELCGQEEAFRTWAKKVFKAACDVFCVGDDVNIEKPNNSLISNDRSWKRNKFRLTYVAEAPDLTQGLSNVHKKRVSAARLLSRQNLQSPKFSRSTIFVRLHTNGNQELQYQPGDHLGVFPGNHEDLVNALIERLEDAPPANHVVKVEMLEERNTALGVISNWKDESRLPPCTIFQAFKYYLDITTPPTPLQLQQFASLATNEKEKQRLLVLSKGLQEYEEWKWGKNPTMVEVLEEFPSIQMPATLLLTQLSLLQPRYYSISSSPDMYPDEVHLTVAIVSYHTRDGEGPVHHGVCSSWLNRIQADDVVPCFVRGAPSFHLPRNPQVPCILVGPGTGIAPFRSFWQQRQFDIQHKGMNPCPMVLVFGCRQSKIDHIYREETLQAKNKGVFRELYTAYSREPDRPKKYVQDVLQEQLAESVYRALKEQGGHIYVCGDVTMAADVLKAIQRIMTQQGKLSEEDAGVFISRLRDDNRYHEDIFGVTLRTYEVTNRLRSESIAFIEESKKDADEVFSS

Question: `Nc1ncc[nH]1` was tested. Which Ki (Arginase-1 [1]) did it give?
Answer: Its Ki is 3600 µM.

Question: Which results are given for `Nc1nccn1CCC[C@H](N)C(=O)O`?
Answer: Kd (Arginase-1 [2]): 2000 nM; inhibition (Mus musculus [3]): Active; inhibition (Mus musculus [4]): Active; IC50 (Nitric oxide synthase 1): 135 µM; IC50 [5]: 480 µM; Ki (Arginase-1 [1]): 4 µM

Question: `N[C@@H](CCCNc1ncc[nH]1)C(=O)O` was tested. Which Ki (Arginase-1 [1]) did it give?
Answer: Its Ki is 500 µM.
